Reference: ChEMBL document CHEMBL2331548, “Identification of N-acyl 4-(3-pyridonyl)phenylalanine derivatives and their orally active prodrug esters as dual acting α4β1 and α4β7 receptor antagonists” (Bioorg Med Chem Lett, 2013)
≈ marks a conversion by molar mass, not a printed value.

How the values were obtained:
Integrin alpha-4/beta-1 [1] = biological target: T1, Integrin alpha-4/beta-1 (Homo sapiens, UniProt P05556+P13612); experiment: Inhibition of human VCAM1 binding to integrin alpha4beta1 receptor in human Ramos cells labeled with Calcein AM; type: cell-based
Summary of the method: (§1)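 Serially diluted compound tested for blocking adhesion of Calcein AM-labelled cells to recombinant human counter-ligand: RAMOS cells on VCAM-1 (α4β1) and RPMI 8866 cells on MAdCAM-1 (α4β7). Cells activated beforehand in Mn2+-containing binding buffer for maximal activation. IC50 taken from fluorescence; RO0270608 run on every plate, and relative potency expressed as fold versus this control because cell activity drifted with passage.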

[2] = biological target: Integrin alpha-4/beta-7 (Homo sapiens) (UniProt P13612+P26010); experiment: Inhibition of human MAdCAM1 binding to integrin alpha4beta7 receptor in human RPMI 8866 cells labeled with Calcein AM relative to RO0270608; type: cell-based; summary of the method: as §1
Integrin alpha-4/beta-7 = biological target: T2, Integrin alpha-4/beta-7 (Homo sapiens, UniProt P13612+P26010); experiment: Inhibition of human MAdCAM1 binding to integrin alpha4beta7 receptor in human RPMI 8866 cells labeled with Calcein AM; type: cell-based; summary of the method: as §1
T2 sequence (P13612 whole entry): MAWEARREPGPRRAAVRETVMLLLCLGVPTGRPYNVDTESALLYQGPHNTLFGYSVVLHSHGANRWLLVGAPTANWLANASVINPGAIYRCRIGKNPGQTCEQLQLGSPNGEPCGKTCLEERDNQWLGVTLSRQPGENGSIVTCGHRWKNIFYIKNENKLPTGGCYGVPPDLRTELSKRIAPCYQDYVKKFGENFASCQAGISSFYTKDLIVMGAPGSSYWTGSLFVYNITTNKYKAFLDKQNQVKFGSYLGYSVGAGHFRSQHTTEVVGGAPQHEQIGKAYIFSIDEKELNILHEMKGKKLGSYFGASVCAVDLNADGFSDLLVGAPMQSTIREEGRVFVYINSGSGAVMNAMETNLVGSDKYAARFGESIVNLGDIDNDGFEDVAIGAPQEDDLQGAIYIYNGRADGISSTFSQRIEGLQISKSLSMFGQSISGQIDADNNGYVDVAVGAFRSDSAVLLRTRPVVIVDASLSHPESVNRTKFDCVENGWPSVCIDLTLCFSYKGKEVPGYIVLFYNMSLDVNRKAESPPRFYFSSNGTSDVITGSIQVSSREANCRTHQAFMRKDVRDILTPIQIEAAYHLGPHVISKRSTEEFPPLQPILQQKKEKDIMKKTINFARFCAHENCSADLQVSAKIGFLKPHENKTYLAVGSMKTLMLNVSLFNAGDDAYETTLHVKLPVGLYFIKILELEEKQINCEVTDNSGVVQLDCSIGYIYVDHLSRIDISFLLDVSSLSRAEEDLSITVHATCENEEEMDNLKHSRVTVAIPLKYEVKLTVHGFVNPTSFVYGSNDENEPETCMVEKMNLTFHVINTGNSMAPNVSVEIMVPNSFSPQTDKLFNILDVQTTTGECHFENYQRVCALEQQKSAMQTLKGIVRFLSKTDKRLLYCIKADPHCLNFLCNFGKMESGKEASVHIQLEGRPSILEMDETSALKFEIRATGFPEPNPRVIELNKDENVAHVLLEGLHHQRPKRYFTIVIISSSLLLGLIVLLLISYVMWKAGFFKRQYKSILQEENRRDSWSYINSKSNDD
T2 sequence (P26010 whole entry): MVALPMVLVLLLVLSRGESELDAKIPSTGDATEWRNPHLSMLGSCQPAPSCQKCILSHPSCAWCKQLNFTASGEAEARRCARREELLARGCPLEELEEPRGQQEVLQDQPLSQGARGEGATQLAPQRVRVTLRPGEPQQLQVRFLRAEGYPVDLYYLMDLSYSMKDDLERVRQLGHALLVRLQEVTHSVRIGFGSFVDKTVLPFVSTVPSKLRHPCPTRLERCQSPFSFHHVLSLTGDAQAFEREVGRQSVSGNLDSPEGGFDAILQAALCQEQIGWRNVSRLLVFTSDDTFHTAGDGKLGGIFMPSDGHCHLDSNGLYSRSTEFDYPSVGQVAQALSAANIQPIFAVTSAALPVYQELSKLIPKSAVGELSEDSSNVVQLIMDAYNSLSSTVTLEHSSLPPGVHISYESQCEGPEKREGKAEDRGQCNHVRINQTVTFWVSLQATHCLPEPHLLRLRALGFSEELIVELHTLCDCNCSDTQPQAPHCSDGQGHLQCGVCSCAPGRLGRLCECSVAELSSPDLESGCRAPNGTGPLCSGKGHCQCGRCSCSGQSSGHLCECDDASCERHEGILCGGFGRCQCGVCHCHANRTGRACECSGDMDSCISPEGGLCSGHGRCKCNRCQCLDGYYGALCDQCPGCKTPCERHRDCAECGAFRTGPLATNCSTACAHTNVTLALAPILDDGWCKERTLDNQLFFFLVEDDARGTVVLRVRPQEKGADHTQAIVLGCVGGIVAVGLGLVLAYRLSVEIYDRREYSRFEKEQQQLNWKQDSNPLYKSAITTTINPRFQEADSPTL

Integrin alpha-4/beta-1 [3] = biological target: T1, Integrin alpha-4/beta-1; experiment: Inhibition of human VCAM1 binding to integrin alpha4beta1 receptor in human Ramos cells labeled with Calcein AM relative to RO0270608; type: cell-based; summary of the method: as §1
[4] = Apparent permeability across human Caco2 cells; type: ADME, cell-based; conditions: Caco-2
[5] = Solubility in simulated intestinal fluid at pH 7.5; type: physicochemical
[6] = Oral bioavailability in rat; type: ADME, organism-based; conditions: in vivo
[7] = Stability in simulated intestinal fluid at pH 7.5 assessed as half life; type: physicochemical; conditions: for Stability: simulated gi fluid; for half-life: simulated intestinal fluid
[8] = Stability in plasma (unknown origin) assessed as unchanged prodrug level; type: ADME, cell-free
[9] = Solubility in simulated gastric fluid at pH 2.0; type: physicochemical
hERG (KCNH2) = hERG (KCNH2) (Homo sapiens, UniProt Q12809); experiment: Inhibition of human ERG
[10] = simulated gastric fluid, read-out: solubility
[11] = simulated gi fluid, BLD = below limit of detection

T1 sequence (P05556 whole entry, one chain of several): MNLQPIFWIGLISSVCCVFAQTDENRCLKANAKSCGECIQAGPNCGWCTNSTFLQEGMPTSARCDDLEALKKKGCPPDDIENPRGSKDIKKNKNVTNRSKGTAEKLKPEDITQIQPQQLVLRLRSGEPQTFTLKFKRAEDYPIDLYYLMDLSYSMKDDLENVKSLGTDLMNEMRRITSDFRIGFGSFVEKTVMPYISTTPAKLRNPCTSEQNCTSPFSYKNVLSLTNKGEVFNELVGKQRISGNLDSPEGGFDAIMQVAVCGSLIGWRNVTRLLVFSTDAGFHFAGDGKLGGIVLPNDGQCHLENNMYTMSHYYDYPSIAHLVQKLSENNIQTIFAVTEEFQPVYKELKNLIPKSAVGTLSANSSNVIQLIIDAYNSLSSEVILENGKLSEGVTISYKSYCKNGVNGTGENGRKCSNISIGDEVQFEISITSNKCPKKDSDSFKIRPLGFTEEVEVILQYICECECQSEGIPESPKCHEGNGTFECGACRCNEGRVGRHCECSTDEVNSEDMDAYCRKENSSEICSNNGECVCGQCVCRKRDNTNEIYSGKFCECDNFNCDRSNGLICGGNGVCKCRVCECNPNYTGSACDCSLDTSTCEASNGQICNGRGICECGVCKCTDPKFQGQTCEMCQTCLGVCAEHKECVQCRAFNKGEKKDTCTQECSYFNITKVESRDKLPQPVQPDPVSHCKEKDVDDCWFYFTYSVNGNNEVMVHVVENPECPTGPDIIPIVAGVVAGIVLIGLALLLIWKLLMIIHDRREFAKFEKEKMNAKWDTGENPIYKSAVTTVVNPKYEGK
hERG (KCNH2), sequence (Q12809 whole entry): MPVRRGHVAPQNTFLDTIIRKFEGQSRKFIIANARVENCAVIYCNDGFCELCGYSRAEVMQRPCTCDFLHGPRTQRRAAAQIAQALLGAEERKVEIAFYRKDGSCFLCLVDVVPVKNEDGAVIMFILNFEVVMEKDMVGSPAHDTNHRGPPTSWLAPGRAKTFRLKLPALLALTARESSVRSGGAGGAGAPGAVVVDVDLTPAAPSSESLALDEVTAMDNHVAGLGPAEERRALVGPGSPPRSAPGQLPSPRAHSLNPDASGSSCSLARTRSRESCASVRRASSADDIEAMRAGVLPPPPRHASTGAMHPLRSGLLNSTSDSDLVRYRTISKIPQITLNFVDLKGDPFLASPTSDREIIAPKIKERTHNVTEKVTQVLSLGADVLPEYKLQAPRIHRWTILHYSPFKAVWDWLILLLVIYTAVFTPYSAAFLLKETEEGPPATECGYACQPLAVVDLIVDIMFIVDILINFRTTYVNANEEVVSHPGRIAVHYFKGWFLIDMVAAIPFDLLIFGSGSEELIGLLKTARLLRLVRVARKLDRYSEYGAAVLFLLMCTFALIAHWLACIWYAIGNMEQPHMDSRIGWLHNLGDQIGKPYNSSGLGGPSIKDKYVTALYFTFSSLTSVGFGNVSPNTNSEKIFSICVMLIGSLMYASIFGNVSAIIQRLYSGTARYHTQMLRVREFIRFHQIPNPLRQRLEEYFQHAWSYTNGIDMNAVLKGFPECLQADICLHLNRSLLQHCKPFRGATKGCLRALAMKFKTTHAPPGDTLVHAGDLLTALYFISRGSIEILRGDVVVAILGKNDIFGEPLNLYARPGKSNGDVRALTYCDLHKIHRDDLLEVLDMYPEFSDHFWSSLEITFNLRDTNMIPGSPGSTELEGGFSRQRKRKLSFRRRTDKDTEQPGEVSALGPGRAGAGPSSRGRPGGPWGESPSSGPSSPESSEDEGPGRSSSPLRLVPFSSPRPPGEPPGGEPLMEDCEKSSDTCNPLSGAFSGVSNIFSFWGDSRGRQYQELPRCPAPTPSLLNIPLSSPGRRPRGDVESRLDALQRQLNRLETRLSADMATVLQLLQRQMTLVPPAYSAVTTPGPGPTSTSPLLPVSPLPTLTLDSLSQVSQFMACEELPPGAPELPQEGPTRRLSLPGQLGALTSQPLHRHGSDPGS

Row | Compound | IC50 (Integrin alpha-4/beta-1 [1]) [nM] | Ratio IC50 [2] | IC50 (Integrin alpha-4/beta-7) [nM] | Ratio IC50 (Integrin alpha-4/beta-1 [3]) | Papp [4] [×10⁻⁶ cm/s] | also measured
1 | Cc1cccc(Cl)c1C(=O)N[C@@H](Cc1ccc(-c2c(C(F)(F)F)cc(C)n(C)c2=O)cc1)C(=O)O | 48 | 3.5 | 154 | 0.47 | – | –
2 | Cc1cccc(Cl)c1C(=O)N[C@@H](Cc1ccc(-c2c(C)ccn(C)c2=O)cc1)C(=O)O | 226 | 0.68 | 363 | 0.23 | – | –
3 | COc1ccc(Br)c(C(=O)N[C@@H](Cc2ccc(-c3cccn(C)c3=O)cc2)C(=O)O)c1 | 419 | – | – | – | – | –
4 | Cc1cc(C(F)(F)F)c(-c2ccc(C[C@H](NC(=O)c3c(Cl)cccc3Cl)C(=O)OCC(O)CO)cc2)c(=O)n1C (stereo partly specified) | – | – | – | – | 1.8 | solubility [5]: 140 µg/mL (≈ 233 µM); bioavailability [6]: 6%; Stability [7]: Stable; Stability [8]: Stable; solubility [9, 10]: 190 µg/mL (≈ 316 µM)
5 | Cc1cccc(C(C)C)c1C(=O)N[C@@H](Cc1ccc(-c2c(C(F)(F)F)cc(C)n(C)c2=O)cc1)C(=O)O | 366 | 0.23 | 1290 | 0.36 | – | –
6 | Cc1cc(C(F)(F)F)n(C)c(=O)c1-c1ccc(C[C@H](NC(=O)c2c(Cl)cccc2Cl)C(=O)O)cc1 | 269 | 2.2 | 126 | 0.11 | – | –
7 | Cc1cc(C(F)(F)F)c(-c2ccc(C[C@H](NC(=O)c3c(Cl)cccc3Cl)C(=O)OCC(C)C)cc2)c(=O)n1C | – | – | – | – | 32.5 | Stability [7]: Stable; solubility [9, 11]: BLD
8 | Cc1cc(C(F)(F)F)c(-c2ccc(C[C@H](NC(=O)c3c(Cl)cccc3Cl)C(=O)OCC3CCOC3)cc2)c(=O)n1C (stereo partly specified) | – | – | – | – | 76.4 | solubility [5]: 0.03 µg/mL (≈ 0.0491 µM); Stability [7]: Stable; solubility [9, 10]: 0.03 µg/mL (≈ 0.0491 µM)
9 | CCN(CC)CCOC(=O)[C@H](Cc1ccc(-c2c(C(F)(F)F)cc(C)n(C)c2=O)cc1)NC(=O)c1c(Cl)cccc1Cl | – | – | – | – | 9.6 | bioavailability [6]: 12%; half-life [7]: 0.5 h; IC20 (hERG (KCNH2)): 11700 nM; solubility [9, 10]: > 5000 µg/mL
10 | COCCC1(C(=O)N[C@@H](Cc2ccc(-c3c(C(F)(F)F)cc(C)n(C)c3=O)cc2)C(=O)O)CCCC1 | 140 | 0.54 | 671 | 0.75 | – | –
11 | Cc1cc(C(F)(F)F)c(-c2ccc(C[C@H](NC(=O)c3c(Cl)cccc3Cl)C(=O)OCC(=O)N(C)C)cc2)c(=O)n1C | – | – | – | – | 6.3 | solubility [5]: 0.7 µg/mL (≈ 1.14 µM); Stability [7]: Stable; solubility [9, 10]: 0.8 µg/mL (≈ 1.31 µM)
12 | COCCOC(=O)[C@H](Cc1ccc(-c2c(C(F)(F)F)cc(C)n(C)c2=O)cc1)NC(=O)c1c(Cl)cccc1Cl | – | – | – | – | 49.9 | Stability [7]: Stable; solubility [9, 11]: BLD
13 | Cc1cc(C(F)(F)F)c(-c2ccc(C[C@H](NC(=O)c3c(Cl)cccc3Cl)C(=O)O)cc2)c(=O)[nH]1 | 820 | 0.65 | 810 | 0.08 | – | –
14 | CCn1c(C)cc(C(F)(F)F)c(-c2ccc(C[C@H](NC(=O)c3c(Cl)cccc3Cl)C(=O)O)cc2)c1=O | 112 | 1.9 | 61 | 0.4 | – | –
15 | CC(=O)OC(C)OC(=O)[C@H](Cc1ccc(-c2c(C(F)(F)F)cc(C)n(C)c2=O)cc1)NC(=O)c1c(Cl)cccc1Cl (stereo partly specified) | – | – | – | – | 27.5 | solubility [5]: 4 µg/mL (≈ 6.52 µM); bioavailability [6]: 17%; Stability [7]: Stable
16 | Cc1cc(C(F)(F)F)c(-c2ccc(C[C@H](NC(=O)c3c(Cl)cccc3Cl)C(=O)OCCN3CCOCC3)cc2)c(=O)n1C | – | – | – | – | 16.2 | solubility [5]: 200 µg/mL (≈ 312 µM); bioavailability [6]: 15%; half-life [7]: 4 h; Stability [8]: Stable; IC20 (hERG (KCNH2)): 11000 nM; solubility [9, 10]: > 13000 µg/mL
17 | Cc1cc(C(F)(F)F)c(-c2ccc(C[C@H](NC(=O)c3c(Cl)cccc3Cl)C(=O)O)cc2)c(=O)n1CC1CC1 | 463 | 0.34 | 1230 | 0.03 | – | –
18 | COCCCOC(=O)[C@H](Cc1ccc(-c2c(C(F)(F)F)cc(C)n(C)c2=O)cc1)NC(=O)c1c(Cl)cccc1Cl | – | – | – | – | 22.8 | bioavailability [6]: 2%
19 | CCc1cccc(C)c1C(=O)N[C@@H](Cc1ccc(-c2c(C(F)(F)F)cc(C)n(C)c2=O)cc1)C(=O)O | 225 | 0.7 | 767 | 0.41 | – | –
20 | CCCOC(=O)[C@H](Cc1ccc(-c2c(C(F)(F)F)cc(C)n(C)c2=O)cc1)NC(=O)c1c(Cl)cccc1Cl | – | – | – | – | 52.6 | Stability [7]: Stable; solubility [9, 11]: BLD
21 | Cc1cc(C(F)(F)F)c(-c2ccc(C[C@H](NC(=O)c3c(Cl)cccc3Cl)C(=O)O)cc2)c(=O)n1Cc1ccccc1 | 560 | 0.96 | 600 | 0.12 | – | –
22 | Cc1cccc(Cl)c1C(=O)N[C@@H](Cc1ccc(-c2cccn(C)c2=O)cc1)C(=O)O | 582 | 0.46 | 687 | 0.03 | – | –
23 | Cc1cccc(Cl)c1C(=O)N[C@@H](Cc1ccc(-c2c(C)cc(C(F)(F)F)n(C)c2=O)cc1)C(=O)O | 267 | 2.6 | 160 | 0.06 | – | –
24 | Cc1ccn(C)c(=O)c1-c1ccc(C[C@H](NC(=O)c2c(Cl)cccc2Cl)C(=O)O)cc1 | 90 | 1.6 | 179 | 0.37 | – | –
25 | Cc1cccc(Cl)c1C(=O)N[C@@H](Cc1ccc(NC(=O)c2c(Cl)cccc2Cl)cc1)C(=O)O | 10 | – | 43 | – | – | –
